CHOP inhibitor – inhibitors of CHOP promoter induction, primary screen, cell-based, unfolded protein response, luciferase reporter; inhibition, % at 10 µM; CHO-K1 CHOP-promoter luciferase, tunicamycin-induced, 15-18 h; hit rate 3.8% among 220,000; AID 2732, 2010;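 active = compounds that reduced the stress-induced luciferase reporter signal by more than about 70% of percent inhibition, limit read from the data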
NR3A LBD binder – binders of NR3A ligand-binding domain, primary screen, biophysical, differential scanning fluorimetry, uHTS. Glutamate receptor ionotropic, NMDA 3A (GRIN3A) ligand-binding domain. NR3A LBD differential scanning fluorimetry, Tm shift; 0% = protein alone, 100% = glycine-bound protein. Tm shift relative to glycine control, % at 25 µM. hit rate 2.5% among 340,000;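 active = melting temperature shift of at least 10% of the positive control shift, at one fixed dose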
EBV gp42 inh – Epstein-Barr virus gp42 inhibitors, primary screen, biochemical, uHTS, fluorescence polarization. Glycoprotein 42 (Epstein-Barr virus (strain AG876)), Q1HVG2. Fluorescence polarization binding assay, mP read-out. inhibition, % (tested at 21.74 µM). hit rate 0.42% among 220,000. AID 1085, 2008; in the data active = inhibition above about 50%
Target sequence (Q1HVG2 whole entry, looked up): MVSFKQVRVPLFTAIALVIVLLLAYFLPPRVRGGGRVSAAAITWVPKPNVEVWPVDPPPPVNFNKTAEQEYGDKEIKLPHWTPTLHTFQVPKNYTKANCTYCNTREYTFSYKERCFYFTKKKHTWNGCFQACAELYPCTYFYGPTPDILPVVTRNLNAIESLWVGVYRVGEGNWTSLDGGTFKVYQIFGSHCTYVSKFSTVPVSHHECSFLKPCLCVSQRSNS
MPTP inh – mitochondrial permeability transition pore inhibitors, primary screen, biochemical, isolated mouse mitochondria, absorbance | inhibition, % at 10 µM | hit rate 1.4% among 360,000 | Ca2+ swelling absorbance, 30 min;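 active = inhibition of 50% or more, scaled per plate between neutral and stimulator controls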
TbMetRS inhib – T. brucei MetRS inhibitors, primary screen, biochemical, luminescence. methionyl-tRNA synthetase (Trypanosoma brucei brucei). hit rate 0.4% among 360,000. inhibition, % at 11.9 µM. purified T. brucei MetRS, ATP depletion, Kinase-Glo luminescence;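 active = inhibition above a per-plate cutoff of the control wells' mean inhibition plus 3 SD, cut at about 5.5% in these data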
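Test system: purified T. brucei MetRS enzyme. Also added: ATP, methionine and E. coli bulk tRNA substrates. Compound: 11.9 µM single point. Schedule: 15 min enzyme-compound preincubation, 2 h reaction, 10 min detection, 25 °C. Signal: luciferase luminescence of residual ATP, Kinase-Glo. Evaluation: percent inhibition versus plate control medians. Controls: DMSO wells, low control.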
WT yeast gro inh – growth inhibition of WT strain, primary screen, mitochondrial fusion inhibitor project, WT and mutant strains, chemical genetic; mitochondrial fusion phenotypic screen; inhibition, % at 10 µM; hit rate 2.1% among 190,000; AID 1362, 2008; in the data active = inhibition above about 58%; tested in S. cerevisiae
MPTP counter – fluorescence retest of MPTP screen hits in isolated mitochondria, single concentration | membrane potential, Rhodamine 123 fluorescence | shares compounds with MPTP inh | inhibition, % at 10 µM | hit rate 78% among 5,000; in the data active = inhibition above about 22%
MPTP abs DR – mitochondrial permeability transition pore inhibitors, dose response, biochemical, absorbance, uHTS hits | shares compounds with MPTP inh | isolated mitochondria swelling | IC50, µM | hit rate 58% among 780 | AID 651561, 2012; in the data active = IC50 below about 20 µM
MPTP cs DR – fluorescent counter-screen in isolated mitochondria, dose response, counter-screen for MPTP inhibitor project, biochemical, fluorescence, uHTS hits. hit rate 49% among 780. AID 651564, 2012. shares compounds with MPTP inh. IC50, µM. isolated mitochondria counterscreen, fluorescence read-out; in the data active = IC50 below about 80 µM
Of the large screens only hits and unclear results are named; the others gave an inactive call (follow-up assays come after a bar, where shown). An excerpt weighted towards active compounds, which were near 6.4% of everything screened.

CC(C)(C)c1nc(NC(=O)Nc2ccccc2)sc1Br	CHOP inhibitor 104.7, MPTP inh 94.0, WT yeast gro inh 59.2 | MPTP counter 80.4
Cc1csc2ncnc(N3CCN(S(=O)(=O)c4cccc(C(F)(F)F)c4)CC3)c12	MPTP inh 97 (no result: CHOP inhibitor, EBV gp42 inh, WT yeast gro inh) | MPTP counter 93
COc1nc(NCC(C)C)nc(Oc2ccc(OCc3ccccc3)nn2)n1	none
Cn1c(-c2ccsc2)c(-c2cccs2)c2cc(-c3ccc4[nH]ccc4c3)ccc21	none (no result: CHOP inhibitor, EBV gp42 inh, WT yeast gro inh)
O=S(=O)(c1ccccc1)c1nc(NCc2ccccc2)sc1Cl	none
CCCCCCOc1ccc(/C(C)=N/NC2=NCCN2)cc1	MPTP inh 94 (no result: CHOP inhibitor, EBV gp42 inh, WT yeast gro inh) | MPTP counter inactive
N#CCc1ccc(NC(=O)Nc2cccc(Cl)c2)cc1	NR3A LBD binder 26, MPTP inh 90 | MPTP counter 107
O=C(NN1CCOCC1)c1ccccc1F	none (no result: CHOP inhibitor, EBV gp42 inh, WT yeast gro inh)
C[C@@H]1CC=C[C@H]2[C@H]1C(=O)N(Cc1ccccc1)[C@H]2c1ccoc1	none (no result: WT yeast gro inh)
O=C(O)C1CCCCC1C(=O)NC1CCCCC1 (stereo not given)	none
N=C1/C(=C/c2coc3ccccc3c2=O)C(=O)N=C2SC(c3ccco3)=NN12	MPTP inh 64 (no result: WT yeast gro inh) | MPTP counter 71
COC(=O)Nc1sc2c(c1C(=O)NCc1ccco1)CCCC2	none
O=C1c2cccc3c(N4CCCCC4)ccc(c23)C(=O)N1CCO	none
Cc1ccc(S(=O)(=O)NC(C(=O)Oc2ccc3ccc(=O)oc3c2)c2ccccc2)cc1 (stereo not given)	none
CC1CCc2sc(C(=O)NCc3ccc(F)cc3)cc2C1 (stereo not given)	MPTP inh 58.2 | MPTP counter 61.6
Cc1ccc(NC(=O)c2ccc(OC(F)(F)F)cc2)cc1S(=O)(=O)N(C)C	MPTP inh 78 | MPTP counter 86
Cc1ccc(Oc2ccc(OCC(=O)Nc3ccncc3)cc2)cc1	MPTP inh 108.0 (no result: CHOP inhibitor, NR3A LBD binder, EBV gp42 inh, WT yeast gro inh) | MPTP counter 103.3
CC(C)CCNC(=S)Nc1ccc([N+](=O)[O-])cc1	MPTP inh 98, WT yeast gro inh 79 | MPTP counter 85
O=C(Nc1cccc(Cl)c1)Nc1cccc(Cl)c1	NR3A LBD binder 33, MPTP inh 102 | MPTP counter 88
O=C(CSc1ccccc1)Nc1nc2ccccc2[nH]1	none
COC(CNC(=O)CN1C(=O)COc2ccc(S(=O)(=O)N3CCOCC3)cc21)OC	none (no result: CHOP inhibitor, EBV gp42 inh, WT yeast gro inh)
Cc1ccc(CNC(=S)Nc2ccc(C)c([N+](=O)[O-])c2)cc1	NR3A LBD binder 11, MPTP inh 102 | MPTP counter 98
O=C(NCc1ccccc1)c1[nH]c(C(F)(F)F)nc1-c1ccccc1	none (no result: CHOP inhibitor, NR3A LBD binder, EBV gp42 inh, WT yeast gro inh)
CCN=C1SC(C(=O)Nc2cccc(C)c2)CC(=O)N1CC (stereo not given)	none
COc1ccc(C)cc1NC(=O)c1ccoc1C	none
COC(=O)c1ccc(/C(O)=C(\C#N)c2nc3ccccc3s2)cc1	MPTP inh 74 | MPTP counter 53
Cc1ccc(S(=O)(=O)N2C[C@H]3n4c(=O)ccc(=O)n4C[C@H](OC(=O)NCc4ccccc4)[C@@]3(O)C2)cc1	none (no result: CHOP inhibitor, NR3A LBD binder, EBV gp42 inh, WT yeast gro inh)
CC(Nc1ncnc2ccccc12)c1ccccc1 (stereo not given)	MPTP inh 96 (no result: CHOP inhibitor, EBV gp42 inh, WT yeast gro inh) | MPTP counter 83
CCc1cc2c(CN(C)Cc3ccccc3F)cc(=O)oc2cc1O	none (no result: CHOP inhibitor, EBV gp42 inh, WT yeast gro inh)
CCCN1CCN(CCCNC(=O)c2ccc3c(=O)n(CCc4ccccc4)c(=O)[nH]c3c2)CC1	MPTP inh 70.1 (no result: CHOP inhibitor, EBV gp42 inh, WT yeast gro inh) | MPTP counter inactive | MPTP abs DR inactive | MPTP cs DR inactive
O=C(CSc1ccc2ccccc2c1)Nc1ccncc1	MPTP inh 84.1 | MPTP counter 86.3
CN(C(=O)c1cccc(NC(=O)Cc2ccc(NC(=O)C3CCCN(C(=O)CCc4ccccc4)C3)cc2)c1)C1CCCC1 (stereo not given)	none (no result: CHOP inhibitor, EBV gp42 inh, WT yeast gro inh)
O=C1NC(=S)S/C1=C\c1cc(Cl)ccc1Cl	MPTP inh 98 (no result: CHOP inhibitor, EBV gp42 inh, WT yeast gro inh) | MPTP counter 84
Nc1nc2cc3c(cc2cc1C(=O)NCc1ccc(F)cc1)OCO3	MPTP inh 86 (no result: CHOP inhibitor, NR3A LBD binder, EBV gp42 inh, WT yeast gro inh) | MPTP counter 95
CCC1Sc2ccc(S(=O)(=O)Nc3ccc(OC)cc3)cc2NC1=O (stereo not given)	none (no result: CHOP inhibitor, EBV gp42 inh, WT yeast gro inh)
Cn1ncc(Cl)c1C(=O)NC(=S)Nc1sc2c(c1C#N)CCCCC2	NR3A LBD binder 13, MPTP inh 90 | MPTP counter inactive | MPTP abs DR inactive | MPTP cs DR <2.5
O=C1C=C(Nc2ccc(Cl)cc2)CC(c2ccco2)C1 (stereo not given)	none
CC1(C)C2CCC(CN)C1C2 (stereo not given)	none (no result: CHOP inhibitor, NR3A LBD binder, EBV gp42 inh, WT yeast gro inh)
O=[N+]([O-])c1ccn(-c2nc(-c3cccs3)cc(C(F)(F)F)n2)n1	none
O=C(/C=C/c1cccc([N+](=O)[O-])c1)NCCSCc1ccc(Cl)cc1	MPTP inh 51 | MPTP counter 64
CCCC(=O)c1ccc(N2CCN(C(=O)c3ccccc3Br)CC2)c(F)c1	CHOP inhibitor 74.1, MPTP inh 79.7 | MPTP counter 65.6
Cc1nc2ccc(NS(=O)(=O)c3ccc(F)c(F)c3)cc2s1	none (no result: CHOP inhibitor, EBV gp42 inh, WT yeast gro inh)
COc1cccc(NC(=O)Nc2nc(SC(C)(C)C)ns2)c1	NR3A LBD binder 40, MPTP inh 93 (no result: CHOP inhibitor, EBV gp42 inh, WT yeast gro inh) | MPTP counter 77
Cc1ccnc(Nc2nc(-c3c(C)nc4sccn34)cs2)c1	NR3A LBD binder 16, MPTP inh 63, WT yeast gro inh 81 | MPTP counter 21
CCOC(=O)N1CCC(N2Cc3cccc(C(=O)Nc4ccc(F)cc4)c3C2=O)CC1	none
O=C1CCCC2=C1C(c1ccc(Br)cc1)c1c([nH]c(=S)[nH]c1=O)N2 (stereo not given)	none
CC(=O)Nc1ccc2nc(-c3ccccc3)cn2c1	none
CC1Cc2nc(SCC(=O)Nc3ccc4c(c3)OCO4)n(Cc3ccccc3)c(=O)c2S1 (stereo not given)	none
COc1ccc(C(=O)Nc2sc(C)c(-c3ccccc3)c2C#N)cc1OC	none
Cc1ccc(S(=O)(=O)Nc2ccc3cc([N+](=O)[O-])ccc3c2[N+](=O)[O-])cc1	MPTP inh 88 (no result: CHOP inhibitor, EBV gp42 inh, WT yeast gro inh) | MPTP counter 79

Compound activity from PubChem BioAssay.
